{
  "source": "ChEMBL document CHEMBL2021898",
  "about": "“Prenylated acylphloroglucinols, chipericumins A-D, from Hypericum chinense” (J Nat Prod, 2012)",
  "key": {"[1]": {"system": "Bacillus subtilis", "experiment": "Antimicrobial activity against Bacillus subtilis by broth micro-dilution method", "type": "functional"}, "[2]": {"system": "Micrococcus luteus", "experiment": "Antimicrobial activity against Micrococcus luteus by broth micro-dilution method", "type": "functional"}, "[3]": {"system": "Trichophyton mentagrophytes", "experiment": "Antimicrobial activity against Trichophyton mentagrophytes by broth micro-dilution method", "type": "functional, organism-based"}, "[4]": {"system": "Escherichia coli", "experiment": "Antimicrobial activity against Escherichia coli by broth micro-dilution method", "type": "functional"}, "[5]": {"system": "Candida albicans", "experiment": "Antimicrobial activity against Candida albicans by broth micro-dilution method", "type": "functional, organism-based"}, "[6]": {"system": "Cryptococcus neoformans", "experiment": "Antimicrobial activity against Cryptococcus neoformans by broth micro-dilution method", "type": "functional, organism-based"}, "[7]": {"system": "KB", "experiment": "Cytotoxicity against human KB cells incubated for 48 hrs at 37 degC", "type": "functional, cell-based", "procedure,_shortened": "(§1)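 Human epidermoid carcinoma KB and murine leukemia L1210 cells were cultured with test compounds at various concentrations, dissolved in 1% DMSO, in 100 μL medium at 37 °C for 48 h. IC50 was taken from a plot of log concentration against growth rate of treated cells. Paclitaxel was the positive control.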"}, "[8]": {"system": "Staphylococcus aureus", "experiment": "Antimicrobial activity against Staphylococcus aureus by broth micro-dilution method", "type": "functional"}, "[9]": {"system": "Aspergillus niger", "experiment": "Antimicrobial activity against Aspergillus niger by broth micro-dilution method", "type": "functional, organism-based"}, "[10]": {"system": "L1210", "experiment": "Cytotoxicity against mouse L1210 cells incubated for 48 hrs at 37 degC", "type": "functional, cell-based", "conditions": "L1210, 48 h", "procedure,_shortened": "as §1"}},
  "data": [
    {"smiles": "CC(C)C(=O)C1=C2O[C@H](C(C)(C)O)C[C@]2(C)C(=O)[C@]2(C[C@H]3[C@@H](CC[C@@]3(C)O)[C@](C)(O)C2)C1=O", "note": "(relative stereo)", "values": [
      {"measurement": "MIC", "setting": "[1]", "value": "> 32", "unit": "µg/mL"},
      {"measurement": "MIC", "setting": "[2]", "value": "> 32", "unit": "µg/mL"},
      {"measurement": "IC50", "setting": "[3]", "value": "> 32", "unit": "µg/mL"},
      {"measurement": "MIC", "setting": "[4]", "value": "> 32", "unit": "µg/mL"},
      {"measurement": "IC50", "setting": "[5]", "value": "> 32", "unit": "µg/mL"},
      {"measurement": "IC50", "setting": "[6]", "value": "> 32", "unit": "µg/mL"},
      {"measurement": "IC50", "setting": "[7]", "value": "> 10", "unit": "µg/mL"},
      {"measurement": "MIC", "setting": "[8]", "value": "> 32", "unit": "µg/mL"},
      {"measurement": "IC50", "setting": "[9]", "value": "> 32", "unit": "µg/mL"},
      {"measurement": "IC50", "setting": "[10]", "value": "> 10", "unit": "µg/mL"}
    ]},
    {"smiles": "CC(=O)O[C@H]1C(=O)[C@@]2(C)[C@H]([C@H](OC(=O)c3ccccc3)[C@]3(O)C[C@H](OC(=O)[C@H](O)[C@@H](NC(=O)c4ccccc4)c4ccccc4)C(C)=C1C3(C)C)[C@]1(OC(C)=O)CO[C@@H]1C[C@@H]2O", "note": "[PACLITAXEL]", "values": [
      {"measurement": "IC50", "setting": "[7]", "value": 0.0045, "unit": "µM"},
      {"measurement": "IC50", "setting": "[10]", "value": 0.12, "unit": "µM"}
    ]},
    {"smiles": "CC(C)=CC[C@]1(C)C(=O)[C@@]2(C[C@H]3[C@@H](CC[C@@]3(C)O)[C@](C)(O)C2)C(=O)C(C(=O)C(C)C)=C1O", "note": "(relative stereo)", "values": [
      {"measurement": "MIC", "setting": "[1]", "value": "> 32", "unit": "µg/mL"},
      {"measurement": "MIC", "setting": "[2]", "value": "> 32", "unit": "µg/mL"},
      {"measurement": "IC50", "setting": "[3]", "value": "> 32", "unit": "µg/mL"},
      {"measurement": "MIC", "setting": "[4]", "value": "> 32", "unit": "µg/mL"},
      {"measurement": "IC50", "setting": "[5]", "value": "> 32", "unit": "µg/mL"},
      {"measurement": "IC50", "setting": "[6]", "value": "> 32", "unit": "µg/mL"},
      {"measurement": "IC50", "setting": "[7]", "value": "> 10", "unit": "µg/mL"},
      {"measurement": "MIC", "setting": "[8]", "value": "> 32", "unit": "µg/mL"},
      {"measurement": "IC50", "setting": "[9]", "value": "> 32", "unit": "µg/mL"},
      {"measurement": "IC50", "setting": "[10]", "value": "> 10", "unit": "µg/mL"}
    ]},
    {"smiles": "CCC(C)C(=O)C1=C(O)[C@@](C)(CC=C(C)C)C(=O)[C@@]2(C[C@H]3[C@@H](CC[C@@]3(C)O)[C@](C)(O)C2)C1=O", "note": "(relative stereo)", "values": [
      {"measurement": "MIC", "setting": "[1]", "value": "> 32", "unit": "µg/mL"},
      {"measurement": "MIC", "setting": "[2]", "value": "> 32", "unit": "µg/mL"},
      {"measurement": "IC50", "setting": "[3]", "value": "> 32", "unit": "µg/mL"},
      {"measurement": "MIC", "setting": "[4]", "value": "> 32", "unit": "µg/mL"},
      {"measurement": "IC50", "setting": "[5]", "value": "> 32", "unit": "µg/mL"},
      {"measurement": "IC50", "setting": "[6]", "value": "> 32", "unit": "µg/mL"},
      {"measurement": "IC50", "setting": "[7]", "value": "> 10", "unit": "µg/mL"},
      {"measurement": "MIC", "setting": "[8]", "value": "> 32", "unit": "µg/mL"},
      {"measurement": "IC50", "setting": "[9]", "value": "> 32", "unit": "µg/mL"},
      {"measurement": "IC50", "setting": "[10]", "value": "> 10", "unit": "µg/mL"}
    ]},
    {"smiles": "CCC(C)C(=O)C1=C2O[C@H](C(C)(C)O)C[C@]2(C)C(=O)[C@]2(C[C@H]3[C@@H](CC[C@@]3(C)O)[C@](C)(O)C2)C1=O", "note": "(some centres not stated) [CHIPERICUMIN B]", "values": [
      {"measurement": "MIC", "setting": "[1]", "value": "> 32", "unit": "µg/mL"},
      {"measurement": "MIC", "setting": "[2]", "value": "> 32", "unit": "µg/mL"},
      {"measurement": "IC50", "setting": "[3]", "value": "> 32", "unit": "µg/mL"},
      {"measurement": "MIC", "setting": "[4]", "value": "> 32", "unit": "µg/mL"},
      {"measurement": "IC50", "setting": "[5]", "value": "> 32", "unit": "µg/mL"},
      {"measurement": "IC50", "setting": "[6]", "value": "> 32", "unit": "µg/mL"},
      {"measurement": "IC50", "setting": "[7]", "value": "> 10", "unit": "µg/mL"},
      {"measurement": "MIC", "setting": "[8]", "value": "> 32", "unit": "µg/mL"},
      {"measurement": "IC50", "setting": "[9]", "value": "> 32", "unit": "µg/mL"},
      {"measurement": "IC50", "setting": "[10]", "value": "> 10", "unit": "µg/mL"}
    ]}
  ]
}
